From article PMC6589987 (Therapeutic Advances in Chronic Disease, 2019)
Entries after “also recorded” stand apart in the source; their conditions may differ. Like-named read-outs stand apart in the source and are kept apart here.

Columns and labels:
[1] = after subcutaneous injection; cited from earlier work
[2] = cited from earlier work
[3] = Delivered dose and fine particle dose from the Cyclops inhaler; assay type: physicochemical; conditions: at 4 kPa; laser diffraction
In short: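 Residue left in the inhaler after each patient inhalation was measured by UV spectrophotometry. Delivered dose was calculated as blister dose minus inhaler residue. Fine particle dose (<5 µm) was measured by laser diffraction at 4 kPa.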

[4] = progressed, fluctuating patients; cited from earlier work
[5] = Airway tolerability: spirometry; assay type: in vivo, human
In short: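 Eight patients with Parkinson's disease (not off) inhaled dry-powder levodopa by mouth: 30 mg, then 60 mg (2 × 30 mg). At a third visit they took their regular oral levodopa/decarboxylase inhibitor. Visits were ≥7 days apart, in the morning, ≥7.5 h after the last home dose, with no food for 60 min either side. Spirometry (pneumotachograph, ATS/ERS) was done before and ±35 and 100 min after dosing. FEV1 drop >10% from baseline was deemed relevant. Cough and dyspnoea were queried each session (Borg scale).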

[6] = Plasma levodopa pharmacokinetics after inhaled; assay type: in vivo, human; conditions: for AUC: inhaled or intranasal
In short: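 Eight Parkinson's patients, not in the off state, got single morning doses at least 7.5 h after their last home dose, fasting 60 min before to 60 min after. Oral doses were 100/25–250/62.5 mg with decarboxylase inhibitor, normalised to 100 mg. Plasma had glutathione added and was stored at −80°C, then assayed by LC-MS/MS (LOQ 1.0 nmol/l). Half-life came from Cmax and the last concentration.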

Row | Compound | lag time to onset of effect [1] [min] | plasma levodopa concentration ([2]; 10 min after 100 mg oral levodopa in the fasted state) | absolute bioavailability ([2]; oral immediate-release levodopa combined with a decarboxylase inhibitor) | absolute bioavailability ([2]; oral immediate-release levodopa) | fine particle dose (<5 µm) [3] | increase in levodopa effect compartment concentration giving maximum effect on finger tapping [4] [ng/mL] | change in lung-function parameters (FEV1, FVC, MEF50) ([5]; after inhalation of 30 mg or 60 mg levodopa, spirometry ±35 and 100 min after administration) | tolerability ([5]; after inhalation, 30 and 60 mg) | change in lung-function parameters (FEV1, FVC, MEF50) ([5]; after oral administration of levodopa) | patients experiencing cough or dyspnoea ([5]; during or after inhalation) | AUC ([6]; human, plasma, 30 mg) [ng·h/mL] | AUC ([6]; human, plasma, 60 mg) [ng·h/mL] | half-life ([6]; human, plasma, po, mean elimination half-life time, oral administration of levodopa plus decarboxylase inhibitor) [h] | elimination half-life ([6]; inhaled levodopa, both doses, range and mean) [h] | time by which inhaled levodopa is absorbed faster in the blood plasma than oral ([6]; inhaled vs oral) | relative bioavailability of inhaled levodopa in comparison with oral levodopa ([6]; inhaled without carboxylase inhibitor vs oral with carboxylase inhibitor) [%] | mean elimination half-life time ([6]; oral administration of levodopa plus decarboxylase inhibitor) [h]
1 | CN1CCc2cccc3c2[C@H]1Cc1ccc(O)c(O)c1-3 [apomorphine] | > 20 | – | – | – | – | – | – | – | – | – | – | – | – | – | – | – | –
2 | N[C@@H](Cc1ccc(O)c(O)c1)C(=O)O [levodopa, Levodopa] | – | around 150 ng/ml | approximately 85% | 40–60% | 45 % of the delivered dose | 200 to 400 | No significant change; also recorded: none of the patients | well tolerated | No significant change | none of the patients | 9.69 | 9.58 | 1.13 ± 0.343 | 0.967 | up to 85 min | 53 | 1.13
